# Assay results taken from PubChem BioAssay.
# Unmarked numbers belong to inactive results. Active and inactive are the calls of the source.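 How the source made its calls, unless noted: active means viability at or under a set limit in both replicates, limit being median viability minus 3 SD (cut at about 48% in these data, passing the limit was not always enough); inconclusive means at or under the limit in just one replicate; inactive means at or above the limit in both replicates.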
# Test: HUVEC growth inhibition – cell-based, human, primary screen (AID 575;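 active means viability at or below 30% in both replicate assays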;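 further: 100% = median of untreated cell wells with 0.1% DMSO on each plate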)
# Details: HUVEC proliferation, CellTiter-Glo luminescence, 72 h; at 10 µM; active compounds read low
# Method in brief: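 Assay system: primary human umbilical vein endothelial cells / Buffer or medium: endothelial basal medium with 2% FBS plus growth supplements / Compound dosing: one dose, 10 µM final, 0.1% DMSO / Timing: 72 h treatment at 37 °C / Signal: CTG luminescence / Benchmarks: 32 DMSO-only cell-control wells (high), 32 MePR drug-control wells (low) per plate / Plate: collagen-coated 384-well format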
row,Compound,viability
1,COc1cc(NC2=CC(=O)CC(C)(C)C2)cc(OC)c1,85.5%
2,Cc1ccccc1CN1CCN(CC(=O)NCc2ccccc2)C1=O,97.9%
3,CCOC(=O)c1nnc(-c2ccccc2)o1,86.1%
4,CCC(c1nnc(SCC(=O)NCC2CCCO2)n1Cc1ccccc1)N(C)C (stereo not drawn),96.8%
5,Cc1ccc(N2CC(C)Cn3c2nc2c3c(=O)n(CC(=O)OCc3ccccc3)c(=O)n2C)cc1C (stereo not drawn),74.8%
6,CCNC(=O)c1ccc(NS(=O)(=O)c2ccccc2)cc1,86.1%
7,CCOc1ccc(-c2nc(C#N)c(N3CCCCCC3)o2)cc1,79.5%
8,Cc1ccc(NS(=O)(=O)c2cn(C)cn2)cc1,100%
9,Fc1ccccc1-c1nc(-c2ccccc2)no1,81.4%
10,CCOC(=O)C1=C(C)NC(C)=C(C(=O)OCC)C1c1cc(N)ccc1OC(F)F,76.6%
11,COc1ccccc1C1/C(=C(\O)c2c(C)nc3c(C)cccn23)C(=O)C(=O)N1CCCN(C)C (stereo not drawn),85.3%
12,CCOC(=O)C1CCCN(Cc2nc(N)nc(Nc3ccc(C)cc3)n2)C1 (stereo not drawn),80%
13,ON1C2CCCCC2N(O)C1c1c(F)c(F)c(F)c(F)c1F (stereo not drawn),85.9%
14,CCOc1ccc(CN2C(=O)c3ccccc3C2C(=O)NCc2cccnc2)cc1 (stereo not drawn),86.6%
15,CCOc1ccccc1NC(=O)CN(c1ccc(C)cc1)S(=O)(=O)c1c(C)noc1C,68.3%
16,CCCOc1ccc([C@@H]2C3CN(C(=O)OCC)CC=C3C(C#N)=C(N)C2(C#N)C#N)cc1OC (stereo partly drawn),85.2%
17,COc1ccc(C2=NOC(C(=O)NCc3ccc(F)cc3)C2)cc1OC (stereo not drawn),42%
18,COc1cc(C2CC(=O)NC3=C2C(=O)CC(C)(C)C3)ccc1O (stereo not drawn),82.7%
19,CCOc1ccc2[nH]c(=O)c(CN(Cc3nnnn3CCc3ccccc3)CC3CCCO3)cc2c1 (stereo not drawn),90.6%
20,Cc1cc(C)c2cc3c(ccn3C3OC[C@H](O)[C@H](O)[C@H]3O)cc2n1 (stereo partly drawn),90.2%
21,N[C@@H](Cc1ccccc1)c1nnc2sc(SCc3ccccc3)nn12,85.2%
22,CCC(C)NC(=O)C1(C)CCC(=O)N1Cc1ccccc1OC (stereo not drawn),99.8%
23,Cc1cc(Nc2ccc(C(=O)O)cc2)n2nc(C)nc2n1,90.5%

# Test: growth inhibitors of H69AR lung tumor, primary screen, human, duplicate replicates (AID 580);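 further: 100% = mean luminescence of untreated wells and 0% = no signal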
# Details: H69AR lung tumor cells viability, ATP luminescence, 72 h; at 10 µM; active compounds read low
row,Compound,viability
1,CC(=O)Nc1ccc(S(=O)(=O)N2CCN(C(C)CCc3ccccc3)CC2)cc1 (stereo not drawn),96.6%
2,COc1ccc(NC(=O)Nc2cc(C)ccc2OC)cc1,93.6%
3,O=C(CNS(=O)(=O)c1ccc(Br)s1)N1CCCC1,99.9%
4,Cn1c(=N)n(CC(=O)O)c2ccccc21,96.2%
5,CC(C)(C)Nc1nc(OCC(F)(F)F)nc(OCC(F)(F)F)n1,89.1%
6,COc1cc(CC(=O)Nc2ncc(C)s2)cc(OC)c1OC,91.5%
7,Cc1ccc(NC2=NC3(CCCCC3)N=C(N)N2)c(C)c1,102%
8,C=CCSc1nnc(-c2ccccc2NC(C)=O)c(=O)[nH]1,93%
9,CC1CCN(CCCNC(=O)c2cn(C)c3ccc(S(=O)(=O)N4CCCC4)cc3c2=O)CC1,91%
10,C=CCOc1ccc(/C(O)=C2\C(=O)C(=O)N(CCOC)C2c2cccnc2)cc1 (stereo not drawn),103%
11,Cc1cccc(C(=O)N2CCC(n3nnc4cc(F)ccc43)CC2)c1,86.4%
12,CC(C)Oc1ccc(N2CC(C(=O)Nc3ccccc3F)CC2=O)cc1 (stereo not drawn),97.6%
13,O=C(CSc1ncc(-c2ccc(F)cc2)[nH]1)N1CCCCC1,91.3%
14,CCCNC(=O)Nc1ccccc1C(=O)Nc1ccc(OC)cc1,94.6%
15,COc1ccccc1OCC(=O)NCC1CCCCC1,109%
16,Cc1ccccc1NC(=O)CSc1nc(N)c(C#N)c(-c2cccs2)c1C#N,30.2% (active)
17,c1ccc(CCc2nc(-c3cccnc3)no2)cc1,92.9%
18,COc1cc(NC2=CC(=O)CC(C)(C)C2)cc(OC)c1,96.8%
19,Cc1ccccc1CN1CCN(CC(=O)NCc2ccccc2)C1=O,89.9%
20,CCOC(=O)c1nnc(-c2ccccc2)o1,88.1%

row,Compound,viability
1,CCC(c1nnc(SCC(=O)NCC2CCCO2)n1Cc1ccccc1)N(C)C (stereo not drawn),89.2%
2,Cc1ccc(N2CC(C)Cn3c2nc2c3c(=O)n(CC(=O)OCc3ccccc3)c(=O)n2C)cc1C (stereo not drawn),93.8%
3,CCNC(=O)c1ccc(NS(=O)(=O)c2ccccc2)cc1,90.5%
4,CCOc1ccc(-c2nc(C#N)c(N3CCCCCC3)o2)cc1,94.7%
5,Cc1ccc(NS(=O)(=O)c2cn(C)cn2)cc1,92.7%
6,Fc1ccccc1-c1nc(-c2ccccc2)no1,111%
7,CCOC(=O)C1=C(C)NC(C)=C(C(=O)OCC)C1c1cc(N)ccc1OC(F)F,111%
8,COc1ccccc1C1/C(=C(\O)c2c(C)nc3c(C)cccn23)C(=O)C(=O)N1CCCN(C)C (stereo not drawn),102%
9,CCOC(=O)C1CCCN(Cc2nc(N)nc(Nc3ccc(C)cc3)n2)C1 (stereo not drawn),87.4%
10,ON1C2CCCCC2N(O)C1c1c(F)c(F)c(F)c(F)c1F (stereo not drawn),92.8%
11,CCOc1ccc(CN2C(=O)c3ccccc3C2C(=O)NCc2cccnc2)cc1 (stereo not drawn),98.8%
12,CCOc1ccccc1NC(=O)CN(c1ccc(C)cc1)S(=O)(=O)c1c(C)noc1C,81%
13,CCCOc1ccc([C@@H]2C3CN(C(=O)OCC)CC=C3C(C#N)=C(N)C2(C#N)C#N)cc1OC (stereo partly drawn),63.4%
14,COc1ccc(C2=NOC(C(=O)NCc3ccc(F)cc3)C2)cc1OC (stereo not drawn),29.3% (active)
15,COc1cc(C2CC(=O)NC3=C2C(=O)CC(C)(C)C3)ccc1O (stereo not drawn),109%
16,CCOc1ccc2[nH]c(=O)c(CN(Cc3nnnn3CCc3ccccc3)CC3CCCO3)cc2c1 (stereo not drawn),78.7%
17,Cc1cc(C)c2cc3c(ccn3C3OC[C@H](O)[C@H](O)[C@H]3O)cc2n1 (stereo partly drawn),97.4%
18,N[C@@H](Cc1ccccc1)c1nnc2sc(SCc3ccccc3)nn12,87.9%
19,CCC(C)NC(=O)C1(C)CCC(=O)N1Cc1ccccc1OC (stereo not drawn),95.3%
20,Cc1cc(Nc2ccc(C(=O)O)cc2)n2nc(C)nc2n1,109%
